Bioassay records as filed in PubChem BioAssay.
In the library only some 9.2% were active in any assay of this set; here they are far more common.
Autophagy mod – alters autophagy in cells | AID 463193 | calls only at 10 µM (by protocol) | 190,000 compounds, 0.98% hits | MEF GFP-LC3 puncta imaging; test concentration mostly 10 µM;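 active = percentage of spot-positive cells more than 3 SD above its plate mean, without a fluorescence outlier flag or 80% toxicity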;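 also: spot-positive cell cutoff set from DMSO-treated cells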
Dynein transport – blocks dynein driven cargo transport along microtubules; 220,000 compounds, 0.47% hits; AID 1381; z-score, hits read low; 3617.4 mouse cells, GR-EGFP nuclear translocation imaging; test concentration mostly 20 µM; stimulated with dexamethasone, 1 µM; stronger effect = lower value;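 active = plate z-score of nuclear minus cytoplasmic receptor signal below a set negative limit, without overly bright fluorescence or cell loss, cut at about -3.5 in these data, passing the limit was not always enough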;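 also: z-score of nuclear minus cytoplasmic ring GR-EGFP intensity difference per well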
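Buffer or medium: tet-free, stripped-serum medium; reagent: dexamethasone at 1.0 µM final, 30 min; incubation: 48 h induction, 1 h compound, 30 min dex at 37 °C; measured by: formaldehyde fixation, Hoechst nuclear stain, 10x automated fluorescence imaging; read-out: nuclear-to-cytoplasmic GR-EGFP distribution per well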
HCT116 PTEN-null – PTEN-deleted cell growth suppression. HCT116 PTEN-null viability, CellTiter-Glo, 60 h; stronger effect = lower value. viability, % at 10 µM. 140,000 compounds, 1.2% hits. AID 827;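 active = viability at or below a set limit, 4 SD under the median of all tested compounds, cut at about 3.7% in these data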;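 also: PTEN knockout HCT116 line with beta catenin targeted HCT116 as companion control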
L major viab – Leishmania major promastigote growth inhibition; Leishmania major promastigotes, resazurin fluorescence viability; inhibition, % at 10 µM; 200,000 compounds, 9% hits; in the data active = inhibition above about 50%;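 also: promastigotes grown with compound for 44 hours at 28 °C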
HCT116 bCat-KO – beta-catenin-lacking colon tumor cell growth suppression | HCT116 beta-catenin knockout viability, CellTiter-Glo, 60 h; stronger effect = lower value | viability, % at 10 µM | 140,000 compounds, 1.5% hits | AID 818;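 active = viability at or under a set limit, the compound median less 4 SD, cut at about 6% in these data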;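 also: 0% = Hyamine 1622 control at 20 µM and 100% = untreated cell control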
* = called active by the depositor; i = inactive; / = no result given; + = active, no number.

SMILES	Autophagy mod	Dynein transport	HCT116 PTEN-null	L major viab	HCT116 bCat-KO
Cc1nc2cc(-c3cccc(F)c3)nn2c(C)c1CCC(=O)NC(C)CCc1ccco1 (stereo not drawn)	i	-0.39	61	100*	58
CNC(=O)c1c(NC(=O)c2cc(-c3cc(C)c(C)cc3O)n[nH]2)sc2c1CCCC2	/	1	/	/	/
NC(=O)C1(N2CCCCC2)CCN(C(=S)Nc2ccc(S(N)(=O)=O)cc2)CC1	i	1.6	/	-5	/
O=C(/C=C/c1ccc2c(c1)OCO2)Nc1nc2ccc(F)cc2s1	/	0.23	/	/	/
NS(=O)(=O)c1ccc(CNC(=O)C2(c3ccc(Cl)cc3)CC2)cc1	i	0.3	/	85*	/
COc1ccc(C(=O)N2CCCC(C(=O)N3CCN(c4ccccc4)CC3)C2)cc1 (stereo not drawn)	/	-0.056	/	/	/
CCOC(=O)c1[nH]c2ccc(Br)cc2c1NC(=O)CCN1CCC(C)CC1	i	0.098	59	41	52
CN(CC(=O)Nc1ccc(C#N)cc1)Cc1ccc(Cl)cc1	i	0.093	68	-3	79
COc1ccc(CCNC(=O)c2cc(-c3cc(C)ccc3O)n[nH]2)cc1OC	i	-0.5	114	89*	102
O=C(c1cnn2c(C(F)(F)F)cc(-c3ccccc3)nc12)N1CCCc2ccccc21	i	1.9	98	0	94
COc1ccc(CN2CCCC(C(=O)c3ccc(SC)cc3)C2)cc1Cn1cccn1 (stereo not drawn)	i	-0.15	/	90*	/
Cc1nc2cc(Nc3nnc(-c4ccccc4)c4ccccc34)ccc2n1C	i	0.24	87	88*	97
CCOC(=O)c1c(NC(=O)CC2Nc3ccccc3NC2=O)sc(C)c1C (stereo not drawn)	+	-0.26	15	58*	12
Cc1sc(NC(=O)c2ccco2)nc1-c1ccc2c(c1)CC(C)N2C(=O)C1CC1 (stereo not drawn)	i	1.6	17	86*	23
CCCN(CCC)S(=O)(=O)c1ccc(C(=O)Nc2nnc(-c3cccc(OC)c3)o2)cc1	i	-0.11	10	98*	10
C#CCNC(=O)C1=C[C@@H](C2CCCCC2)C[C@@H](OCc2ccc(CO)cc2)O1	i	2.2	/	96*	/
CCCN1CCC(=O)N([C@H](CSc2ccc(Br)cc2)c2ccccc2)CC1	/	0.01	/	/	/
COc1ccccc1NS(=O)(=O)c1ccc(N/N=C/c2ccccc2OCC(=O)O)c([N+](=O)[O-])c1	i	-2.3	/	-1	/
O=C(Nc1cc(C(F)(F)F)ccc1-n1cncn1)c1ccc(Cl)cc1	i	1.3	105	-2	91
Cc1ccc2[nH]c(=O)c(-c3noc(CC(C)C)n3)cc2c1	/	1	/	/	/
O=S(=O)(c1ccc2c(c1)OCCO2)N1CCN(c2ncnc3sccc23)CC1	i	-0.077	/	60*	/
CC(=O)c1ccccc1NC(=O)Cn1c(=O)cnc2ccccc21	i	1	79	58*	67
c1ccc(CN2CCC(Nc3nc(-c4cccnc4)nc4ccccc34)CC2)cc1	i	1.8	/	98*	/
Cn1nc(N)nc1N1CCN(c2ccc(F)cc2)CC1	i	-0.6	/	-2	/
CC(=O)c1ccc(-n2cc(-c3ccc(C(C)(C)C)cc3)[n+]3c2SCCC3)cc1	i	-1	/	100*	/
SMILES	Autophagy mod	Dynein transport	HCT116 PTEN-null	L major viab	HCT116 bCat-KO
Oc1ccc(C(c2nnnn2C2CCCCC2)N2CCOCC2)cc1 (stereo not drawn)	i	-0.34	/	-3	/
COc1ccc(-c2c[n+]3c4n2CCCCC4=C(c2ccc(Br)cc2)C3)cc1	i	-1.1	7	100*	7
COc1ccccc1NS(=O)(=O)c1cc(NC(=O)Nc2ccccc2)ccc1N1CCCCC1	i	-0.34	46	91*	64
Cc1ccc2c(C)c(C(=O)N(Cc3cccs3)C3CCS(=O)(=O)C3)oc2c1 (stereo not drawn)	i	1.5	78	88*	82
Cc1cc2ncn(C(=O)c3ccc4c(c3)OCO4)c2cc1C	i	0.036	75	-7	86
COC(=O)c1cn(N(C)c2ncc(C(F)(F)F)cc2Cl)c(=O)c2ccccc12	i	-0.57	78	1	82
Cc1sc2nc(C3CC3)nc(SCC(=O)N3CCCc4ccccc43)c2c1C	i	-0.11	51	94*	59
CCOC(=O)C1CCCN(S(=O)(=O)c2ccc(Br)s2)C1 (stereo not drawn)	i	-0.27	91	-4	91
CC1=CC(C)(C)N2C(=O)C3(C(C#N)=C(N)Oc4cc(O)ccc43)c3cccc1c32 (stereo not drawn)	i	0.44	67	56*	71
CCOc1ccc2nc(NCCNC(=S)NCCCN(C)C)c(C#N)cc2c1	i	2.2	/	56*	/
Cc1ccccc1C(=O)N/N=C1/SCC(=O)N1Cc1ccccc1	i	-0.84	/	-6	/
Nc1nc2c(ncn2COC(CO)CO)c(=O)[nH]1	i	1.1	87	48	84
CCCOc1ccccc1C1CC(=O)Nc2cc3c(cc21)OCCO3 (stereo not drawn)	i	-0.11	17	98*	17
COc1cnc(-c2ccccn2)nc1Sc1ccc(C)cc1	i	1	/	100*	/
Cc1ccc(C)c(NC(=O)C(=O)NCc2ccccn2)c1	i	1.1	95	64*	100
COC(=O)NC(NC(=S)Nc1ccc([N+](=O)[O-])cc1)C(Cl)(Cl)Cl (stereo not drawn)	i	-0.13	37	99*	55
Cc1cccc(CN(CC(=O)N/N=C/c2cccs2)S(=O)(=O)c2ccc(Cl)cc2)c1	i	-0.33	12	93*	14
O=C1CSC(c2cn(-c3ccccc3)nc2-c2cc3ccccc3o2)N1Cc1ccccc1 (stereo not drawn)	i	0.54	60	79*	67
O=C(CSc1ccc(-c2cccs2)nn1)Nc1ccccc1	i	-0.6	/	0	/
Cn1c(=O)[nH]c(=O)c2c1ncn2CCCc1ccccc1	i	-0.38	101	-4	119
CCOc1cc(/C=N/N=C(N)N)ccc1OCc1ccc(Cl)cc1	i	7.6	1.2*	100*	1.3*
Cc1cccnc1NC(=O)c1ccccc1-c1ccccc1C(=O)Nc1ncccc1C	i	1.8	103	5	99
O=C(c1ccc2c(=O)n3c(nc2c1)CCCCC3)N1CCc2ccccc21	/	-0.21	/	/	/
Cc1ccc(NC(=O)CSC2=Nc3ccccc3C3CC=NN23)c(C)c1 (stereo not drawn)	i	1.4	99	15	93
CC1CN(CCOCCSc2ccccc2)CC(C)O1 (stereo not drawn)	i	-0.67	/	10	/
SMILES	Autophagy mod	Dynein transport	HCT116 PTEN-null	L major viab	HCT116 bCat-KO
CCOC(=O)C1(Cc2cccc(OC)c2)CCN(CC2CC=CCC2)CC1 (stereo not drawn)	i	-0.93	/	92*	/
COc1cccc(/C=N/NC(=O)CSc2ccccc2C)c1O	i	0.18	10	98*	9
CC(C)c1nc(SCC(=O)Nc2nc3c(s2)CCCC3)c2ccccc2n1	i	-0.72	60	5	66
CC(C)CN(C(=O)c1ccco1)c1nc2ccccc2s1	i	-0.073	/	5	/
CCN(CC)C(=O)c1[nH]cnc1C(=O)N[C@@H](Cc1ccccc1)C(=O)OCc1ccccc1	i	2.3	/	-1	/
Cc1ccc(N2C(N)=C(C#N)C(c3cccs3)C3=C2CC(C)(C)CC3=O)cc1 (stereo not drawn)	i	1	78	98*	90
